Experimental data from different studies.
Lines come from different studies, so protocols differ.
ABL1 T315I phosphorylated: Tyrosine-protein kinase ABL1, phosphorylated (ABL1, Homo sapiens, UniProt P00519, T315I)
ABL1 Y253F phosphorylated: Tyrosine-protein kinase ABL1, phosphorylated (ABL1, Homo sapiens, UniProt P00519, Y253F)
ABL1 F317L non-phosphorylated: Tyrosine-protein kinase ABL1, non-phosphorylated (ABL1, Homo sapiens, UniProt P00519, F317L)
ABL1 T315I non-phosphorylated: Tyrosine-protein kinase ABL1, non-phosphorylated (ABL1, Homo sapiens, UniProt P00519, T315I)
ABL1 M351T phosphorylated: Tyrosine-protein kinase ABL1, phosphorylated (ABL1, Homo sapiens, UniProt P00519, M351T)
ABL1 F317I phosphorylated: Tyrosine-protein kinase ABL1, phosphorylated (ABL1, Homo sapiens, UniProt P00519, F317I)
ABL1 phosphorylated: Tyrosine-protein kinase ABL1, phosphorylated (ABL1, Homo sapiens, UniProt P00519)
ABL1 H396P non-phosphorylated: Tyrosine-protein kinase ABL1, non-phosphorylated (ABL1, Homo sapiens, UniProt P00519, H396P)

SMILES | target | read-out | technique | concentration | remaining binding [%]
Cc1c(NC(=O)c2cc(C(N)=O)nc3cc(F)ccc23)c(C(F)(F)F)nn1Cc1ccc(C(C)(C)C)cc1 | ABL1 T315I phosphorylated | cell-free assay | competition with immobilised ligand | 1 µM | 85
O=C(NCCCN1CCOCC1)c1ccc(Nc2nccc(-c3cc4ccccc4s3)n2)cc1 | ABL1 Y253F phosphorylated | binding | competition with immobilised ligand | 1 µM | 44
COc1ncc2cc3ccccc3nc2c1C#N | ABL1 F317L non-phosphorylated | cell-free assay | competition with immobilised ligand | 5 µM | 100
F[C@@H]1CCN(c2nccc(-c3cnn4ncccc34)n2)C1 | Tyrosine-protein kinase ABL1 (ABL1, Homo sapiens, UniProt P00519, F317L) | binding | – | 1 µM | 100
O=C(N1CCS(=O)(=O)CC1)N1C[C@H](c2ccc(OC(F)(F)F)cc2)C[C@H](c2nc(C3CC3)no2)C1 | ABL1 T315I non-phosphorylated | cell-free assay | competition with immobilised ligand | 1 µM | 92
C=CC(=O)N1CCC(C(=O)NCC(=O)N2CCN(c3nc(-c4cnc(N)nc4C(F)F)nc(N4CCOCC4)n3)CC2)CC1 | ABL1 M351T phosphorylated | binding | competition with immobilised ligand | 1 µM | 99
Nc1ncc2c(n1)-c1c([nH]c3ccc(C#CC4CC4)cc13)CCCC2 | ABL1 F317I phosphorylated | binding | competition with immobilised ligand | 1 µM | 86
O=C(c1ccc(Nc2nccc(-c3cc4ccccc4s3)n2)cc1)N1CCC(N2CCCC2)CC1 | Tyrosine-protein kinase ABL1, phosphorylated (ABL1, Homo sapiens, UniProt P00519, Q252H) | binding | competition with immobilised ligand | 1 µM | 6.4
COc1cnc(Nc2cccc(S(N)(=O)=O)c2)nc1N1CCN(c2ccccc2)C(=O)C1 | ABL1 T315I phosphorylated | binding | competition with immobilised ligand | 1 µM | 77
O=C(Nc1c[nH]nc1C(=O)NC1CCNCC1)c1cc(F)cc(F)c1 | Tyrosine-protein kinase ABL1, phosphorylated (ABL1, Homo sapiens, UniProt P00519, H396P) | binding | competition with immobilised ligand | 1 µM | 100
O=C(Nc1cnc(Oc2ccc(F)cc2)nc1)N1CCc2ncccc2[C@@H]1c1ccc(F)cc1 | ABL1 phosphorylated | cell-free assay | competition with immobilised ligand | 1 µM | 94
CC1CCCN1c1nccc(-c2cnn3ncccc23)n1 (centres unmarked) | Tyrosine-protein kinase ABL1 (ABL1, Homo sapiens, UniProt P00519, M351T) | binding | – | 1 µM | 98
Cc1cnc(Nc2ccc(C(=O)N3CCC(N4CCCC4)CC3)cc2)nc1-c1cc2ccccc2s1 | ABL1 H396P non-phosphorylated | binding | competition with immobilised ligand | 1 µM | 0.1
CC1=C(C#N)C(c2ccc3c(c2)c(NC(=O)c2ccccc2C)nn3C)C(C#N)=C(C)N1 | ABL1 H396P non-phosphorylated | cell-free assay | competition with immobilised ligand | 1 µM | 100
COc1cnc(Nc2cccc(S(N)(=O)=O)c2)nc1N1CCN(c2ccccc2)CC1 | ABL1 Y253F phosphorylated | binding | competition with immobilised ligand | 1 µM | 73
N[C@H]1CCN(c2nccc(-c3cnn4ncccc34)n2)C1 | Tyrosine-protein kinase ABL1, non-phosphorylated (ABL1, Homo sapiens, UniProt P00519) | binding | – | 1 µM | 91
CN(C)C(=O)Cn1cc(-c2nc(C3(c4ccc(-c5cnc(N)nc5)cc4)CC3)no2)cn1 | ABL1 F317L non-phosphorylated | cell-free assay | competition with immobilised ligand | 1 µM | 55
c1cncc(-c2cccc(Nc3nccc(NC4CCCCC4)n3)c2)c1 | ABL1 F317I phosphorylated | binding | competition with immobilised ligand | 10 µM | 100
CS(=O)(=O)c1cc(C2(NC(=O)c3cncc4c3cnn4-c3ccc(F)cc3)CC2)ccn1 | ABL1 M351T phosphorylated | cell-free assay | competition with immobilised ligand | 1 µM | 92
CN(CCCC(F)(F)F)c1nccc(-c2cnn3ncccc23)n1 | Tyrosine-protein kinase ABL1 (ABL1, Homo sapiens, UniProt P00519, E255K) | binding | – | 1 µM | 98
CCN1CCN(Cc2ccc(C(=O)Nc3ccc(C)c(Oc4ccc5c(c4)CC(=O)N5)c3)cc2C(F)(F)F)CC1 | ABL1 phosphorylated | binding | competition with immobilised ligand | 1 µM | 34
C[C@@]1(Cc2ccc(C#N)cc2)C(=O)N(c2cc(Cl)cc(Cl)c2)c2ncc(C(=O)NC3(c4nc(C5CCC5)no4)CC3)n21 | ABL1 T315I non-phosphorylated | cell-free assay | competition with immobilised ligand | 1 µM | 100
O=C(c1ccc(Nc2ncc(Cl)c(-c3ccc(Cl)s3)n2)cc1)N1CCC(N2CCCC2)CC1 | ABL1 Y253F phosphorylated | binding | competition with immobilised ligand | 1 µM | 5
